Data taken from ChEMBL document CHEMBL2202955, “Identification of Potent, Selective, Cell-Active Inhibitors of the Histone Lysine Methyltransferase EZH2” (ACS Med Chem Lett, 2012).

How the values were obtained:
[1] = target: Histone-lysine N-methyltransferase EZH2 (Homo sapiens, UniProt Q15910); assay: Inhibition of EZH2-mediated nuclear H3K27 methylation in human HCC1806 cells after 72 hrs by immunofluorescence analysis; assay type: cell-based
Procedure, shortened: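 HCC1806 breast cancer cells were exposed to compound for 72 h. Nuclear H3K27me3 was quantified by an immunofluorescence imaging assay and normalized to total H3. Values are the mean of at least three independent replicates.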

[2] = target: DNA (cytosine-5)-methyltransferase 1 (Homo sapiens, UniProt P26358); assay: Inhibition of DNMT1 using polydi-dc as substrate preincubated for 10 mins followed by addition of [3H]SAM and incubated for 60 mins
Sequence of DNA (cytosine-5)-methyltransferase 1 (P26358 whole entry): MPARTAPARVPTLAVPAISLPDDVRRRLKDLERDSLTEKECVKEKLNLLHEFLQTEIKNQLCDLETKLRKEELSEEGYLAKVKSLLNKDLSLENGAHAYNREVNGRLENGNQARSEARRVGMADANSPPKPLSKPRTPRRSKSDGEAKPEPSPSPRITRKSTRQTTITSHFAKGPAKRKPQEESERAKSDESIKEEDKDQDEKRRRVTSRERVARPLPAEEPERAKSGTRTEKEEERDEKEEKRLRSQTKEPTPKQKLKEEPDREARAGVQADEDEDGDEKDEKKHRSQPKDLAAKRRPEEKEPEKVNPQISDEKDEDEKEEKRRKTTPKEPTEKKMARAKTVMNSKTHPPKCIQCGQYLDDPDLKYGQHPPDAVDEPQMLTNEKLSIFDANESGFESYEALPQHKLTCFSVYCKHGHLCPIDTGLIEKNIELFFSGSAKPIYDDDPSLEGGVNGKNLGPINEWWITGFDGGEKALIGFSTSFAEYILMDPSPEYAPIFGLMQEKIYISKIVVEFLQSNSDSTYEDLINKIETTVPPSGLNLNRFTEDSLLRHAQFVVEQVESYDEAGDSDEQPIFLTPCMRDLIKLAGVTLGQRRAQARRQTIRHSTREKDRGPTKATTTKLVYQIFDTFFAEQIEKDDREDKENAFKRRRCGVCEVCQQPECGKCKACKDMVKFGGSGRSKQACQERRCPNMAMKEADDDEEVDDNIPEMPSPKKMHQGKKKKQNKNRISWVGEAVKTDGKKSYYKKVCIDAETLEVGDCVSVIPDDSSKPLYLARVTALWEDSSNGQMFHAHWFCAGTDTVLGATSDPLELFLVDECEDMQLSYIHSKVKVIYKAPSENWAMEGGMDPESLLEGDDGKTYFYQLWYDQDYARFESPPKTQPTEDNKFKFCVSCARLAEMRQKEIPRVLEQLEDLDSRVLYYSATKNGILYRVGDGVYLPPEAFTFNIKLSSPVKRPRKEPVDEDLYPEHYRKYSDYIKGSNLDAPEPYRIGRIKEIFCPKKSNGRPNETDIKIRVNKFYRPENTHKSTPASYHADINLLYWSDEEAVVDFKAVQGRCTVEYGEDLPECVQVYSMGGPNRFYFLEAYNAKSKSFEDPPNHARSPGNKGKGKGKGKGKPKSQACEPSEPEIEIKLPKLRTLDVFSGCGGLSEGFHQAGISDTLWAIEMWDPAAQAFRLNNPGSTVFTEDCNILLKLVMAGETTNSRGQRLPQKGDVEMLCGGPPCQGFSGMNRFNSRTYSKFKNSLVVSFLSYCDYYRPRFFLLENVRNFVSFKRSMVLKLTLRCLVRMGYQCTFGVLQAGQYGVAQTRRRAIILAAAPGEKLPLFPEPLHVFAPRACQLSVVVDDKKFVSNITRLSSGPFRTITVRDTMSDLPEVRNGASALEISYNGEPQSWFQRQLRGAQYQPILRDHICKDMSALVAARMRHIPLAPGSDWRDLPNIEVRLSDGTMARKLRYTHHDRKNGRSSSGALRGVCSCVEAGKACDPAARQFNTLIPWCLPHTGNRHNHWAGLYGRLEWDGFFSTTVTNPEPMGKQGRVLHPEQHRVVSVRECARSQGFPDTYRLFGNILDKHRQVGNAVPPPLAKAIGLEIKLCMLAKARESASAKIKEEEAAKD
Procedure, shortened: (§1)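 Panel of methyltransferases tested for selectivity. […] Values are the mean of at least two independent replicates.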

[3] = target: T1, Histone-lysine N-methyltransferase EHMT2 (Homo sapiens, UniProt Q96KQ7); assay: Inhibition of G9a using histone H3 as substrate preincubated for 10 mins followed by addition of [3H]SAM and incubated for 60 mins; procedure, shortened: as §1
T1 sequence (Q96KQ7 whole entry): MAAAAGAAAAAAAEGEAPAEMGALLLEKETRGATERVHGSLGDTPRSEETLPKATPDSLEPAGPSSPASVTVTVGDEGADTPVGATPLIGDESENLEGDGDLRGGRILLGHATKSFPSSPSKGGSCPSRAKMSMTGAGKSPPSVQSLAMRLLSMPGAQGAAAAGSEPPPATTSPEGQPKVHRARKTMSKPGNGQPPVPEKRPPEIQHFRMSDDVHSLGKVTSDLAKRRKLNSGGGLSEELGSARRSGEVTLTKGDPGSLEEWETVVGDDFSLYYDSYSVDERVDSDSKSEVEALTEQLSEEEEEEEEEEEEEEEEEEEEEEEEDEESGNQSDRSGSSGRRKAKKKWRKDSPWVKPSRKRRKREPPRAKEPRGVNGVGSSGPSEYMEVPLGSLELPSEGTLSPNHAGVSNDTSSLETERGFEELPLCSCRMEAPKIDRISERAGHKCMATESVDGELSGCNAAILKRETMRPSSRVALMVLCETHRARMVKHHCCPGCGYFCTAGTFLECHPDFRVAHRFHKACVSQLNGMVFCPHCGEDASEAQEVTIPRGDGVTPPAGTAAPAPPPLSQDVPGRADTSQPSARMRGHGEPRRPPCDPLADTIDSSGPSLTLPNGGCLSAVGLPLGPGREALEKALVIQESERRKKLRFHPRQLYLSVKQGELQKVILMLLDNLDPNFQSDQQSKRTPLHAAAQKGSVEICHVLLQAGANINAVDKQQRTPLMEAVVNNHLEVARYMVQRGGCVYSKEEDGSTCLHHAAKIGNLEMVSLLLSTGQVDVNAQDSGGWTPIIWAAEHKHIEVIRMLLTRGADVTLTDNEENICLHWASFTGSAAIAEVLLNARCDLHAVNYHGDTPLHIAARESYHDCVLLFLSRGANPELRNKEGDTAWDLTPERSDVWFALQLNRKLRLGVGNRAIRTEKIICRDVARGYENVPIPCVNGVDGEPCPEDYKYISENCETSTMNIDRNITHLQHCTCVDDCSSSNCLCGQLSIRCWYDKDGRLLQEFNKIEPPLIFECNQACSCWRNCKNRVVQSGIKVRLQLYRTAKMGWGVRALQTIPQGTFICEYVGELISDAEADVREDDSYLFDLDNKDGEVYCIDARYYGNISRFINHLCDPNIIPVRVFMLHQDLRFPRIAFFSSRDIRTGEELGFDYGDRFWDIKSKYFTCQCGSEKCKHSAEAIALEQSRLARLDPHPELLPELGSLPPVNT

[4] = target: EZH2/SUZ12/EED/RBBP7/RBBP4; assay: Inhibition of PRC2 complex of FLAG-EZH2, EED, SUZ12, AEBP2 and RbAp48 using histone H3 peptide (21 to 44) as substrate and [3H]SAM after 1 hr; assay type: protein-complex assay
[5] = target: T2, Histone-lysine N-methyltransferase SETMAR (Homo sapiens, UniProt Q53H47); assay: Inhibition of SETMAR using histone H3 as substrate preincubated for 10 mins followed by addition of [3H]SAM and incubated for 60 mins; procedure, shortened: as §1
T2 sequence (Q53H47 whole entry): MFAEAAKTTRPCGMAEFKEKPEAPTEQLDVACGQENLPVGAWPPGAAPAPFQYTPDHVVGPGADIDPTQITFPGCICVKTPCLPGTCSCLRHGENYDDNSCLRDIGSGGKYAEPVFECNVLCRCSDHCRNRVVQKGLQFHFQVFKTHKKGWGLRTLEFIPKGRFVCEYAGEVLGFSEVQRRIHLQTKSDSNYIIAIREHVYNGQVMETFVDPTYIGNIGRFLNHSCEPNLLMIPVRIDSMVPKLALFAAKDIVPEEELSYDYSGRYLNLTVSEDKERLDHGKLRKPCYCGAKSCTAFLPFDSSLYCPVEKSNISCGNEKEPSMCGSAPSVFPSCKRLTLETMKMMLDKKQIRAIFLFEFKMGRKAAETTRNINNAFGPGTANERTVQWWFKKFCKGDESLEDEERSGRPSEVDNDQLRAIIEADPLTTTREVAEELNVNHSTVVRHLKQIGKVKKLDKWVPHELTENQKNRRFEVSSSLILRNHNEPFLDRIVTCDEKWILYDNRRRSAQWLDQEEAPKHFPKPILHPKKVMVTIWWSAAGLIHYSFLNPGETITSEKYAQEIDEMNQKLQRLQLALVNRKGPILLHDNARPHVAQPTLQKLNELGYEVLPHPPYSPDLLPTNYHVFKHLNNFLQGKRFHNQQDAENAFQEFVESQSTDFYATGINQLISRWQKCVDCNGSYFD

[6] = target: T3, Histone-arginine methyltransferase CARM1 (Homo sapiens, UniProt Q86X55); assay: Inhibition of PRMT4 using histone H3 as substrate preincubated for 10 mins followed by addition of [3H]SAM and incubated for 60 mins; procedure, shortened: as §1
T3 sequence (Q86X55 whole entry): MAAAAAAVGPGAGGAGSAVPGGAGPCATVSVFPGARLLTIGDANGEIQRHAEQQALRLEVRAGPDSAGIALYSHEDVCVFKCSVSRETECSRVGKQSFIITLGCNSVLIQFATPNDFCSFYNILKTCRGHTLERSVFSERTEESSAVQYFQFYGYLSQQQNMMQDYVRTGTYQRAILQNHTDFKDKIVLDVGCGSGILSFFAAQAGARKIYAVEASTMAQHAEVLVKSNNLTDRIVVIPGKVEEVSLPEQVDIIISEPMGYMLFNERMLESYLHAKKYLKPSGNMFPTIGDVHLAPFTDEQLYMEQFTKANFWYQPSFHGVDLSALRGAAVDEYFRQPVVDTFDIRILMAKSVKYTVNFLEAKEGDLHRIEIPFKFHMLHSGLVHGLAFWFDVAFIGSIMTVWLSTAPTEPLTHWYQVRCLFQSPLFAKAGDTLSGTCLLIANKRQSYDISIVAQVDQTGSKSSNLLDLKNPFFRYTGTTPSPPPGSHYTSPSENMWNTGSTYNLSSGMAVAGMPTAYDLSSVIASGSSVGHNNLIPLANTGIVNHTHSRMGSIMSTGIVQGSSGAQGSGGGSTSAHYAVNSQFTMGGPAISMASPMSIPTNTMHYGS

Row | Compound | IC50 [1] | IC50 [2] | IC50 [3] | IC50 [4] | IC50 [5] | IC50 [6] | inhibition [1]
1 | CCCc1cc(C)[nH]c(=O)c1CNC(=O)c1cc(-c2ccnc(N3CCN(C)CC3)c2)cc2c1cnn2C(C)C | 0.174 µM | > 100 µM | > 100 µM | 0.004 µM | > 100 µM | 128 µM | –
2 | CCCc1cc(C)[nH]c(=O)c1CNC(=O)c1cc(-c2ccc(N3CCN(C)CC3)nc2)cc2c1cnn2C(C)C | 0.079 µM | 121 µM | > 100 µM | 0.004 µM | > 100 µM | 116 µM | –
3 | Cc1cc(C)c(CNC(=O)c2cc(-c3ccc(N4CCN(C)CC4)nc3)cc3c2cnn3C(C)C)c(=O)[nH]1 | 0.324 µM | > 100 µM | > 100 µM | 0.02 µM | > 100 µM | > 100 µM | Dose-dependent effect
